Series [1] addresses ATP-dependent translocase ABCB1 (Homo sapiens, UniProt P08183). The experiment in a line: Inhibition of MDR1 expressed in MDCK cells assessed as calcein AM accumulation by fluorescence assay. The format is cell-based. An outline of the steps:
(§1)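 MDCK cells overexpressing MRP1 or MDR1 (P-gp) were seeded at 50,000/well and grown to confluence overnight. Compound in medium was added for 30 min at 37°C, then calcein-AM (2.5 µM final, in PBS) for 30 min. Cells were washed 3× with ice-cold PBS and fluorescence read at ex 485/em 535 nm. The increase over untreated basal level was fitted against log[dose] to give EC50.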

For series [2], the target named is Multidrug resistance-associated protein 1 (Homo sapiens, UniProt P33527). The experiment in a line: […] MRP1 expressed in MDCK cells assessed as calcein AM accumulation by fluorescence assay. Format: cell-based. An outline of the steps: as §1
Series [3] has as its system MDCK. The experiment in a line: Antiproliferative activity against MDCK cells at 10 uM by MTT assay. Format: cell-based, Canis lupus familiaris. To be noted: dog. An outline of the steps:
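MDCK-MDR1 cells grown in DMEM high glucose with 10% FBS and 2 mM glutamine at 37°C in 5% CO2. Seeded at 20000 cells/well, then treated next day with compound at 10 μM with solvent controls. MTT 0.5 mg/mL added after 24 or 48 h and incubated 3 h at 37°C. Formazan dissolved in DMSO; absorbance read at 570 and 630 nm.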

The test system of series [4] is MDCK. The experiment in a line: Inhibition of Pgp-mediated doxorubicine accumulation in MDCK cells assessed as nitreated-Pgp level at 10 uM by immunoprecipitation. The format is cell-based. To be noted: Canis lupus familiaris.

Each structure is given as a SMILES string. Activity calls are given as the source filed them. No cut-off for these calls is given here.

For 33 compounds, EC50 and Activity results are on record in ChEMBL document CHEMBL1212912, “Phenylsulfonylfuroxans as modulators of multidrug-resistance-associated protein-1 and P-glycoprotein” (J Med Chem, 2010).

Chain of Multidrug resistance-associated protein 1 (P33527 whole entry): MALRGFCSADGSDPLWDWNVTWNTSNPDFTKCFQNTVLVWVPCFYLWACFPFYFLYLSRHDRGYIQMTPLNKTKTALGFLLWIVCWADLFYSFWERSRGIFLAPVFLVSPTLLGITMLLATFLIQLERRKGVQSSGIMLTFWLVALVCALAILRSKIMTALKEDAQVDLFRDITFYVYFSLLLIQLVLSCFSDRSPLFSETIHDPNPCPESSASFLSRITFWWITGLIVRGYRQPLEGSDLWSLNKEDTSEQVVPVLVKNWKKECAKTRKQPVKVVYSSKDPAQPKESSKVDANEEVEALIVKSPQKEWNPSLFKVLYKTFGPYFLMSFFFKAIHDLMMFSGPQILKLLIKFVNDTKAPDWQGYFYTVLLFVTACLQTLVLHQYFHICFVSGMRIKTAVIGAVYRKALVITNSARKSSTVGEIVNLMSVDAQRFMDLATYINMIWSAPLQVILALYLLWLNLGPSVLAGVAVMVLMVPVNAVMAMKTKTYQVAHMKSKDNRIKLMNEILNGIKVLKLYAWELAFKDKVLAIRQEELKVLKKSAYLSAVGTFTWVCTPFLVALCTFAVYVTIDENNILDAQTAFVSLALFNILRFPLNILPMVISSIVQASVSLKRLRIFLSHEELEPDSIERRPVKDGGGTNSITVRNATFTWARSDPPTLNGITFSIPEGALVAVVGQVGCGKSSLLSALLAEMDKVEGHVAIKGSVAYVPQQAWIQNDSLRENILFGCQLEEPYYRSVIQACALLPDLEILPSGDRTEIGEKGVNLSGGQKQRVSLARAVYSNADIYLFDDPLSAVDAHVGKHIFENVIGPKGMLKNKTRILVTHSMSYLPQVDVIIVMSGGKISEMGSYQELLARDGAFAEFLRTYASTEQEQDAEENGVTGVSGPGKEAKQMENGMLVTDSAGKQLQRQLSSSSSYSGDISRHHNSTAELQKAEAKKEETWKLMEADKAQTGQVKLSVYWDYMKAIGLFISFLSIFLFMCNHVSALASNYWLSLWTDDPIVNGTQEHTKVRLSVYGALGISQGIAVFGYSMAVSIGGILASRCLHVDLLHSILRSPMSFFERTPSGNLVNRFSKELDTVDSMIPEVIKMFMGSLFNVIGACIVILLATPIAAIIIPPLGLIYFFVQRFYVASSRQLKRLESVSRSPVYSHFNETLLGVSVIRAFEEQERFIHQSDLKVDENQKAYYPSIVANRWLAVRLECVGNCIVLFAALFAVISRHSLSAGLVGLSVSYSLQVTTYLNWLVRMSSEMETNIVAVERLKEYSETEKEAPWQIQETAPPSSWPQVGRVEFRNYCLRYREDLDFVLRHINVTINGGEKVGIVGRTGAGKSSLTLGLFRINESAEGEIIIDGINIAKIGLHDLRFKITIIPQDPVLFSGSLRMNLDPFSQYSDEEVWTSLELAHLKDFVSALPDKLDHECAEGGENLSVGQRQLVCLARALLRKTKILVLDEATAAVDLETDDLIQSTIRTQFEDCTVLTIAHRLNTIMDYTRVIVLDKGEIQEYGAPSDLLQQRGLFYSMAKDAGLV
Chain of ATP-dependent translocase ABCB1 (P08183 whole entry): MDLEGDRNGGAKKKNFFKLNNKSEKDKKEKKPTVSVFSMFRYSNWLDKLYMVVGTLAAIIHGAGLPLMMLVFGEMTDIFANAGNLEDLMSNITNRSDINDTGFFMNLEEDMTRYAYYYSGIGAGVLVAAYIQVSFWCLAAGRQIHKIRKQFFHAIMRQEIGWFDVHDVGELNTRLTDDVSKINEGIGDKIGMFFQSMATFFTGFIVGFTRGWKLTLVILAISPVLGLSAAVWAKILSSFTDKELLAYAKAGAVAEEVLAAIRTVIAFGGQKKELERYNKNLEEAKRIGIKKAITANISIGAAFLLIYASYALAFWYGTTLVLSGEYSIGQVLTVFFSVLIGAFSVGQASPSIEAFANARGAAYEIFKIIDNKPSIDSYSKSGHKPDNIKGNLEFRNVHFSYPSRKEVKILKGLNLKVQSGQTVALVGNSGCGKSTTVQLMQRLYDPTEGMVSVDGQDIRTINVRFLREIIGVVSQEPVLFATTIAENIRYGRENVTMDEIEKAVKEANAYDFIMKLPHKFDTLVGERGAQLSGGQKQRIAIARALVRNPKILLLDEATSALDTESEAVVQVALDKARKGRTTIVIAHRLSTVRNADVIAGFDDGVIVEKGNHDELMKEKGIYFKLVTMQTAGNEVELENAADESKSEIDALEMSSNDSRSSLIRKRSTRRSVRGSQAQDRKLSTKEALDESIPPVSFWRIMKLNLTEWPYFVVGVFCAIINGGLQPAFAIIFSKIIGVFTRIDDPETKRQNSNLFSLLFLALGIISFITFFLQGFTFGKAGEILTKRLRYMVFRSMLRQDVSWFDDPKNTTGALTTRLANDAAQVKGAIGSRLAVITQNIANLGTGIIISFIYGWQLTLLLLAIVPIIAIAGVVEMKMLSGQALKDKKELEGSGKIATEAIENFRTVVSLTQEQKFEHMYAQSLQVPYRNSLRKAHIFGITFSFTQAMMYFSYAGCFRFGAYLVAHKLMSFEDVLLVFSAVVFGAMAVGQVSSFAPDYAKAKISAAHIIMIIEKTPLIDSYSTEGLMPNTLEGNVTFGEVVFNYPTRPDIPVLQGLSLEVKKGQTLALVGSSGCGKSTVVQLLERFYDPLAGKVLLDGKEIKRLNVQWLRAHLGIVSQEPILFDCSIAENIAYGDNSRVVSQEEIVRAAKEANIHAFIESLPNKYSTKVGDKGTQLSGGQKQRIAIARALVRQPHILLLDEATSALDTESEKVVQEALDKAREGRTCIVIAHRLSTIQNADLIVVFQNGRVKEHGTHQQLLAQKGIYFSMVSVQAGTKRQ

As to `NS(=O)(=O)c1no[n+]([O-])c1-c1ccccc1`, in series [1], the EC50 (as a rule, the concentration at which the effect is half-maximal) was over 100 µM.
`Cc1c(-c2ccccc2)no[n+]1[O-]`: the EC50 in series [1] is over 100 µM.
Same read-out and setting: the figure for `O=S(=O)(c1ccccc1)c1no[n+]([O-])c1-c1ccccc1` is 46 µM; for `NC(=O)c1no[n+]([O-])c1-c1ccccc1` it is over 100 µM; for `NC(=O)c1c(-c2ccccc2)no[n+]1[O-]` it is over 100 µM.
Regarding `NC(=O)c1no[n+]([O-])c1S(=O)(=O)c1ccccc1`, the concentration giving a half-maximal response (EC50) in series [1] is 50 µM; in series [2] it was 85.8 µM.
As to `N#Cc1no[n+]([O-])c1-c1ccccc1`, the concentration giving a half-maximal response (EC50) in series [1] was over 100 µM.
`N#Cc1c(S(=O)(=O)c2ccccc2)no[n+]1[O-]`: the EC50 in series [1] was 55.4 µM; in series [2], 72 µM.
Consider `[O-][n+]1onc(-c2ccccc2)c1-c1ccccc1`, for which the EC50 in series [1] was over 100 µM.
On the same count and under the same terms, the figure for `CCCCOc1nonc1S(=O)(=O)c1ccccc1` is 49.7 µM.
With `CCC(C)Oc1no[n+]([O-])c1S(=O)(=O)c1ccccc1` (stereo not drawn), the EC50 was 2.23 µM in series [1] and 46 µM in series [2]. For the same compound, in the series with MDCK [3], the Activity amounted to 45%.
With `Cc1no[n+]([O-])c1-c1ccccc1`, the EC50 in series [1] is over 100 µM.
Take `CCCCOc1no[n+]([O-])c1S(=O)(=O)c1ccccc1`: the EC50 in series [1] was 2.26 µM; in series [2], 7.61 µM. In addition, the result in the series on MDCK [4] was Active.
For the compound `O=S(=O)(c1ccccc1)c1c(-c2ccccc2)no[n+]1[O-]`, in series [1], the EC50 is 10 µM.
Same read-out and setting: the figure for `COc1c(-c2ccccc2)no[n+]1[O-]` is over 100 µM; for `CCCCCCCCCCOc1no[n+]([O-])c1S(=O)(=O)c1ccccc1` it is 3.31 µM.
For `N#Cc1no[n+]([O-])c1S(=O)(=O)c1ccccc1`, the EC50 in series [1] was 7.4 µM; in series [2] it was 29.5 µM.
In the case of `CCCCCCOc1nonc1S(=O)(=O)c1ccccc1`, the EC50 in series [1] is 32.2 µM.
`O=[N+]([O-])c1c(-c2ccccc2)n[o+]n1[O-]`: the EC50 in series [1] was 53 µM; in series [2] it was 45 µM.
The corresponding values for `CCOc1no[n+]([O-])c1S(=O)(=O)c1ccccc1` are 12 µM and 49.1 µM.
`COc1no[n+]([O-])c1-c1ccccc1`: the EC50 in series [1] was over 100 µM.
Consider `Nc1no[n+]([O-])c1-c1ccccc1`, for which the EC50 in series [1] is over 100 µM.
For `O=S(=O)(c1ccccc1)c1c(Oc2ccccc2)no[n+]1[O-]`, the EC50 in series [1] is 20.5 µM; in series [2] it was 13.6 µM.
On to `NS(=O)(=O)c1c(-c2ccccc2)no[n+]1[O-]`, for which, in series [1], the EC50 was over 100 µM.
Consider `CC1(C)CCC(C)(C)c2cc(-c3cc(-c4ccc(C(=O)O)cc4)no3)ccc21`, for which the half-maximal effective concentration (EC50) in series [1] was 1.5 µM.
As for `CC(C)Oc1no[n+]([O-])c1S(=O)(=O)c1ccccc1`, the values for the EC50 in series [1] and in series [2] were 2.15 µM and 63 µM, respectively. Besides, the Activity with MDCK [3] is on record as 30%.
As for `Cc1c(S(=O)(=O)c2ccccc2)no[n+]1[O-]`, the EC50 in series [1] is over 100 µM.
On the same count and under the same terms, the figure for `Cc1no[n+]([O-])c1S(=O)(=O)c1ccccc1` is 28.3 µM.
On to `Nc1c(-c2ccccc2)no[n+]1[O-]`, for which, in series [1], the EC50 is over 100 µM.
The same measure, in the same setting: the figure for `CCCCCCCCOc1no[n+]([O-])c1S(=O)(=O)c1ccccc1` is 4.6 µM.
The same measure, in the same setting: the figure for `NC(=O)c1c(S(=O)(=O)c2ccccc2)no[n+]1[O-]` is 52.6 µM.
On to `O=S(=O)(c1ccccc1)c1no[n+]([O-])c1S(=O)(=O)c1ccccc1`, for which the EC50 is 3 µM in series [1] and 15.1 µM in series [2].
For the compound `CCCCCCOc1no[n+]([O-])c1S(=O)(=O)c1ccccc1`, the EC50 in series [1] is 3.35 µM; in series [2] it was 12 µM. Further, the result in the series on MDCK [4] was Active.
